Assays:
[1] = target: Cannabinoid receptor 2 (Homo sapiens, UniProt P34972); test: Displacement of [3H]CP 55940 from human CB2 receptor expressed in CHO cells after 90 mins by liquid scintillation counting; type: cell-based
In short: (§1)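 Competition binding with 0.2 nM [3H]CP-55,940 and 5 mM MgCl2, in triplicate per concentration, using 50 mM Tris with 0.05% BSA and 0.1% ethanol/0.1% DMSO. CB1 used mouse whole-brain membranes and CB2 used CHO-hCB2 membranes. […] GF/B filtration, ice-cold washes, scintillation counting. Specific binding taken as percent of no-competitor.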

[2] = target: Cannabinoid receptor 1 (Mus musculus, UniProt P47746); test: Displacement of [3H]CP 55940 from CB1 receptor in mouse whole brain membrane homogenates after 90 mins by liquid scintillation counting; type: cell membranes; in short: as §1
[3] = Selectivity ratio of Ki for CB1 receptor in mouse whole brain membrane homogenates to Ki for human CB2 receptor; type: cell membranes

Cannabinoid receptor 2, sequence (P34972 whole entry): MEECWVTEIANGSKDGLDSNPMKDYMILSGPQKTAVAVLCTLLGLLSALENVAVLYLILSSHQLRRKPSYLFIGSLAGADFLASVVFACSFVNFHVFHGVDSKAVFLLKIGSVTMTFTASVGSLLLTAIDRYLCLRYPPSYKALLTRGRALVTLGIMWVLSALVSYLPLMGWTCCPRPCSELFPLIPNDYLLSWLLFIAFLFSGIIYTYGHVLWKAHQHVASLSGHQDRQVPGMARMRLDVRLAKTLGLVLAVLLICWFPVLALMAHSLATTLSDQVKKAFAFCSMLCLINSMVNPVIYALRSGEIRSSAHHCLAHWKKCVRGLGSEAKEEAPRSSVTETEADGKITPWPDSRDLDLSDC
Cannabinoid receptor 1, sequence (P47746 whole entry): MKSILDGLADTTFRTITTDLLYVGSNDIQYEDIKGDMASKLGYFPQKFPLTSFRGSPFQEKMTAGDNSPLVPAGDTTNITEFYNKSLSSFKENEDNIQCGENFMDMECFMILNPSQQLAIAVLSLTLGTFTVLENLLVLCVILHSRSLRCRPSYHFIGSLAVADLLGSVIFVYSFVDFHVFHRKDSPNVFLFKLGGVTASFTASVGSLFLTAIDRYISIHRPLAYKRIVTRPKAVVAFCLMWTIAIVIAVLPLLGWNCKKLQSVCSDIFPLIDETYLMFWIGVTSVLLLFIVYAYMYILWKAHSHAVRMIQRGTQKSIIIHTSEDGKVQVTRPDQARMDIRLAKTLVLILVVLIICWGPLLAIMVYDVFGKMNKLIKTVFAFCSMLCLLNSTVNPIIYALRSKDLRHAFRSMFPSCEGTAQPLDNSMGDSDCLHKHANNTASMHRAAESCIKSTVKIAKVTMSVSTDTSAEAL

Row | Compound | Ki [1] [nM] | Ki [2] [nM] | Ratio Ki [3]
1 | O=C1/C(=C/c2cn(Cc3ccccc3Br)c3ccccc23)N2CCC1CC2 | 333 | 629 | 
2 | O=C1/C(=C/c2cn(Cc3ccc(F)cc3)c3ccccc23)N2CCC1CC2 | 1.33 | 9.23 | 
3 | O=C1/C(=C/c2cn(Cc3ccccc3)c3ccccc23)N2CCC1CC2 | 11.7 | 135 | 
4 | OC1/C(=C/c2cn(Cc3ccccc3)c3ccccc23)N2CCC1CC2 (racemic) | 55.3 | 540 | 
5 | N#Cc1ccc(Cn2cc(/C=C3/C(=O)C4CCN3CC4)c3ccccc32)cc1 | 114 | 55.3 | 
6 | O=C1/C(=C/c2cn(Cc3ccc(Cl)cc3)c3ccccc23)N2CCC1CC2 | 20.3 | 31.7 | 
7 | COC(=O)c1ccc2c(/C=C3/C(=O)C4CCN3CC4)cn(Cc3ccccc3)c2c1 | 2.5 | 85.7 | 34
8 | COC(=O)c1ccc(Cn2cc(/C=C3/C(=O)C4CCN3CC4)c3ccccc32)cc1 | 588 | 953 | 
9 | O/N=C1/C(=C/c2cn(Cc3ccccc3)c3ccccc23)N2CCC1CC2 | 68.6 | 357 | 
10 | OC1/C(=C/c2cn(Cc3ccc(Cl)cc3)c3ccccc23)N2CCC1CC2 (racemic) |  | 85.3 | 
11 | O/N=C1/C(=C/c2cn(Cc3ccc(Cl)cc3)c3ccccc23)N2CCC1CC2 |  | 95.7 | 

Reference: ChEMBL document CHEMBL2346574, “Evaluation of (Z)-2-((1-benzyl-1H-indol-3-yl)methylene)-quinuclidin-3-one analogues as novel, high affinity ligands for CB1 and CB2 cannabinoid receptors” (Bioorg Med Chem Lett, 2013)
